From ChEMBL document CHEMBL5104229, “Novel tetrahydropyrimidinyl-substituted benzimidazoles and benzothiazoles: synthesis, antibacterial activity, DNA interactions and ADME profiling” (RSC Med Chem, 2022)
≈ marks a conversion by molar mass, not a printed value. Calls of active or inactive are those of the source. The calls are words filed in the database; no cut-off is given here.

How the values were obtained:
Staphylococcus aureus = test: Antibacterial activity against Staphylococcus aureus ATCC 29213 incubated assessed as inhibition of bacterial growth for 20 to 22 hrs by broth microdilution method; format: functional; conditions: time 20-22 hrs
Procedure, shortened: (§1)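 Broth microdilution per CLSI in cation-adjusted Mueller–Hinton broth, twofold dilutions over […]. Inoculum by direct colony suspension, 5 × 10^4 CFU per well. E. coli and S. aureus grown on MHA; E. faecalis, M. catarrhalis and streptococci on MHA with 5% sheep blood; streptococcal broth supplemented with 5% horse serum. MIC read visually after 20–22 h at 37 °C, ambient air.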

Moraxella catarrhalis = test: Antibacterial activity against Moraxella catarrhalis ATCC 23246 assessed as inhibition of bacterial growth incubated for 20 to 22 hrs by broth microdilution method; format: functional; conditions: time 20-22 hrs; procedure, shortened: as §1
Escherichia coli = test: Antibacterial activity against hypersensitive AcrAB deficient Escherichia coli assessed as inhibition of bacterial growth incubated for 20 to 22 hrs by broth microdilution method; format: functional; conditions: time 20-22 hrs; procedure, shortened: as §1
Enterococcus faecalis = test: Antibacterial activity against Enterococcus faecalis ATCC29212 assessed as inhibition of bacterial growth incubated for 20 to 22 hrs by broth microdilution method; format: functional; conditions: time 20-22 hrs; procedure, shortened: as §1
AT rich DNA [1] = test: Binding affinity to double stranded [poly(dA-dT)2] DNA (unknown origin) assessed as binding constant at pH 7 by fluorescence spectroscopy; format: nucleic-acid assay; conditions: Homo sapiens
Procedure, shortened: (§2)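 Fluorimetric titration at 25 °C, sodium cacodylate buffer pH 7.0, I = 0.05 mol dm−3: polynucleotide portions added to compound (e.g. 1 × 10−6 mol dm−3). Excitation ≥ 300 nm to avoid inner filter effect. Data fitted by Scatchard equation, recalculated at fixed n = 0.2 [bound compound]/[polynucleotide]; I/I0 is the calculated complex fluorescence over starting compound fluorescence.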

AT rich DNA [2] = test: Binding affinity to double stranded [poly(dA-dT)2] DNA (unknown origin) assessed as change in fluorescence intensity at pH 7 by fluorescence spectroscopy relative to control; format: nucleic-acid assay; conditions: Homo sapiens; procedure, shortened: as §2
AT rich DNA [3] = test: Binding affinity to double stranded [poly(dA-dT)2] DNA (unknown origin) minor groove assessed as effect on CD spectrum at pH 7 by CD spectroscopy; format: nucleic-acid assay
Procedure, shortened: (§3)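 CD titration at 25 °C, sodium cacodylate buffer pH 7, I = 0.05 mol dm−3: portions of compound stock (1 × 10−3 mol dm−3 in water, or DMSO for one compound) added to polynucleotide, e.g. poly(dAdT)2 at 2.0 × 10−5 mol dm−3. Scan 500–220 nm, 200 nm min−1, 3 accumulations. Polynucleotide concentration as phosphate.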

Calf thymus DNA [4] = test: Binding affinity to calf thymus double stranded DNA assessed as stabilization of DNA by measuring change in melting temperature at pH 7 by UV/Vis-spectrophotometry; format: nucleic-acid assay; conditions: Bos taurus
Procedure, shortened: (§4)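 Thermal denaturation in sodium cacodylate buffer, pH 7.0, I = 0.05 mol dm−3, compound/polynucleotide ratio r = 0.3. Absorbance at 260 nm followed versus temperature, ligand absorbance subtracted, scale normalized. Tm from first-derivative maximum, checked by tangent method. ΔTm = Tm(complex) − Tm(free nucleic acid), mean of at least two runs, error ±0.5 °C. ctDNA sonicated and filtered.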

Calf thymus DNA [5] = test: Binding affinity to calf thymus double stranded DNA minor groove assessed as assessed as effect on CD spectrum at pH 7 by CD spectroscopy; format: nucleic-acid assay; conditions: Bos taurus; procedure, shortened: as §3
AT rich DNA [6] = test: Binding affinity to double stranded [poly(dA-dT)2] DNA (unknown origin) assessed as stabilization of DNA by measuring change in melting temperature at pH 7 by UV/Vis-spectrophotometry; format: nucleic-acid assay; conditions: Homo sapiens; procedure, shortened: as §4
Streptococcus pyogenes [7] = test: Antibacterial activity against Macrolide sensitive Streptococcus pyogenes clinical isolate B0542 assessed as inhibition of bacterial growth incubated for 20 to 22 hrs by broth microdilution method; format: functional; conditions: time 20-22 hrs; procedure, shortened: as §1
Streptococcus pyogenes [8] = test: Antibacterial activity against Macrolide resistant Streptococcus pyogenes clinical isolate B0545 assessed as inhibition of bacterial growth incubated for 20 to 22 hrs by broth microdilution method; format: functional; conditions: time 20-22 hrs
Procedure, shortened: (§5)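 CLSI broth microdilution MIC in cation-adjusted Mueller Hinton broth supplemented with 5% horse serum for streptococci. Twofold dilutions across a 128–0.25 range. Strains grown on MHA with 5% sheep blood; inoculum by direct colony suspension, 5 × 10^4 CFU per well. Read visually after 20–22 h at 37 °C in ambient air; azithromycin and ampicillin as reference antibiotics.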

Streptococcus pneumoniae [9] = test: Antibacterial activity against Macrolide sensitive Streptococcus pneumoniae clinical isolate B0652 assessed as inhibition of bacterial growth incubated for 20 to 22 hrs by broth microdilution method; format: functional; conditions: time 20-22 hrs; procedure, shortened: as §5
Streptococcus pneumoniae [10] = test: Antibacterial activity against Macrolide resistant Streptococcus pneumoniae clinical isolate B0326 assessed as inhibition of bacterial growth incubated for 20 to 22 hrs by broth microdilution method; format: functional; conditions: time 20-22 hrs; procedure, shortened: as §5
[11] = Cytotoxicity against human HepG2 cells assessed as reduction in cell viability incubated overnight by MTT assay; format: toxicity, cell-based

| SMILES | MIC (Staphylococcus aureus) [µg/mL] | MIC (Moraxella catarrhalis) [µg/mL] | MIC (Escherichia coli) [µg/mL] | MIC (Enterococcus faecalis) [µg/mL] | log Ks (AT rich DNA [1]) | fold change (FC) (AT rich DNA [2]) | Activity (AT rich DNA [3]) | ΔTm (Calf thymus DNA [4]) [°C] | Activity (Calf thymus DNA [5]) | ΔTm (AT rich DNA [6]) [°C] | MIC (Streptococcus pyogenes [7]) [µg/mL] | MIC (Streptococcus pyogenes [8]) [µg/mL] | MIC (Streptococcus pneumoniae [9]) [µg/mL] | MIC (Streptococcus pneumoniae [10]) [µg/mL] | IC50 [11] [µM] |
| --- | --- | --- | --- | --- | --- | --- | --- | --- | --- | --- | --- | --- | --- | --- | --- |
| COc1cc(-c2nc3ccc(C4=NCCCN4)cc3s2)ccc1OCc1c[nH]nn1.Cl | > 128 | 32 | 128 | > 128 | – | – | – | – | – | – | – | – | – | – | – |
| COc1cc(-c2nc3ccc(C4=NCCCN4)cc3s2)ccc1OCc1cn(Cc2ccccc2)nn1.Cl | > 128 | 16 | 64 | 128 | – | – | – | – | – | – | – | – | – | – | – |
| COc1cc(-c2nc3ccc(C4=NCCCN4)cc3s2)ccc1OCc1ccccn1.Cl | > 128 | 32 | 128 | > 128 | – | – | – | – | – | – | – | – | – | – | – |
| Cl.c1cc(-c2nc3ccc(C4=NCCCN4)cc3s2)ccc1OCc1c[nH]nn1 | > 128 | 32 | > 128 | > 128 | – | – | – | – | – | – | – | – | – | – | – |
| Cl.O=C(COc1ccc(-c2nc3ccc(C4=NCCCN4)cc3s2)cc1)c1ccccc1 | 128 | 8 | 32 | > 128 | 5.3 | 4.9 | Active | 0 | Active | 3.1 | – | – | – | – | – |
| CC1(C)S[C@@H]2[C@H](NC(=O)[C@H](N)c3ccccc3)C(=O)N2[C@H]1C(=O)O [AMPICILLIN] | – | – | – | – | – | – | – | – | – | – | 0.25 (≈ 0.715 µM) | 0.25 (≈ 0.715 µM) | 0.25 (≈ 0.715 µM) | 0.25 (≈ 0.715 µM) | – |
| Cl.Fc1cc(-c2nc3ccc(C4=NCCCN4)cc3s2)ccc1OCc1c[nH]nn1 | 128 | > 128 | > 128 | > 128 | – | – | – | – | – | – | – | – | – | – | – |
| CC[C@H]1OC(=O)[C@H](C)[C@@H](O[C@H]2C[C@@](C)(OC)[C@@H](O)[C@H](C)O2)[C@H](C)[C@@H](O[C@@H]2O[C@H](C)C[C@H](N(C)C)[C@H]2O)[C@](C)(O)C[C@@H](C)CN(C)[C@H](C)[C@@H](O)[C@]1(C)O [AZITHROMYCIN] | 2 (≈ 2.67 µM) | 8 (≈ 10.7 µM) | 0.5 (≈ 0.668 µM) | 0.125 (≈ 0.167 µM) | – | – | – | – | – | – | 0.125 (≈ 0.167 µM) | 8 (≈ 10.7 µM) | 0.125 (≈ 0.167 µM) | 16 (≈ 21.4 µM) | – |
| Cl.c1ccc(Cn2cc(COc3ccc(-c4nc5ccc(C6=NCCCN6)cc5s4)cc3)nn2)cc1 | 128 | 4 | 32 | 128 | – | – | – | – | – | – | – | – | – | – | – |
| Cl.O=C(COc1ccc(-c2nc3ccc(C4=NCCCN4)cc3s2)cc1F)c1ccccc1 | 128 | 4 | 16 | 128 | – | – | Active | 0 | Active | 3.8 | 32 | 128 | 32 | 128 | > 100 |
